Data: ChEMBL document CHEMBL2424592, “Epothilone D and its 9-Methyl analogues: combinatorial syntheses, conformation, and biological activities” (Eur J Med Chem, 2013)

Assays:
Tubulin (Homo sapiens) = Tubulin (Homo sapiens) (UniProt P68371+Q9H4B7+P0DPH7+P68366+Q13509+Q71U36+P04350+Q3ZCM7+P07437+P68363+Q9BQE3+Q6PEY2+Q13885+Q9BVA1+Q9BUF5); assay: Inhibition of tubulin polymerization (unknown origin) at 5 uM; format: protein-complex assay
Outline: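 Tubulin came from fresh animal brain (species not given), homogenized in cold MES buffer and purified through repeated cold (4 °C) and warm 105,000 g centrifugation cycles, then diluted to 2 mg/mL in MES. Cold tubulin was mixed with ATPNa2 (40 mmol/L stock) and compound. Polymerization was followed as OD350 every 3 min at 37 °C for 30 min.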

MCF7 = assay: Cytotoxicity against human MCF7 cells after 72 hrs; format: functional, cell-based; details: MCF7, 72 h
[1] = Cytotoxicity against human MCF7/ADR cells after 72 hrs; format: functional, cell-based; details: NCI/ADR-RES

SMILES	inhibition (Tubulin (Homo sapiens))	IC50 (MCF7)	IC50 [1]
C/C1=C/C[C@@H](/C(C)=C/c2csc(C)n2)OC(=O)C[C@H](O)C(C)(C)C(=O)[C@H](C)[C@@H](O)[C@@H](C)[C@@H](C)CC1	8.5%	35.4 µM	–
C/C1=C\C[C@@H](/C(C)=C/c2csc(C)n2)OC(=O)C[C@H](O)C(C)(C)C(=O)[C@H](C)[C@@H](O)[C@@H](C)[C@@H](C)CC1	–	93.4 µM	> 100 µM
C/C1=C/C[C@@H](/C(C)=C/c2csc(C)n2)OC(=O)C[C@H](O)C(C)(C)C(=O)[C@H](C)[C@@H](O)[C@@H](C)CCC1 [EPOTHILONE D]	43.3%	0.014 µM	0.01 µM
C/C1=C/C[C@@H](/C(C)=C/c2csc(C)n2)OC(=O)C[C@H](O)C(C)(C)C(=O)[C@H](C)[C@@H](O)[C@@H](C)[C@H](C)CC1	15.7%	0.99 µM	0.51 µM
C/C1=C\C[C@@H](/C(C)=C/c2csc(C)n2)OC(=O)C[C@H](O)C(C)(C)C(=O)[C@H](C)[C@@H](O)[C@@H](C)[C@H](C)CC1	–	7.7 µM	7.3 µM
